# According to paper PMC4956519 (Journal of chromatography. B, Analytical technologies in …, 2016):
# Where a SMILES comes first, the peptide text is derived from it.
# Assay type: in vivo, mice
# Outline: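 Adult male C57BL/6J mice (20–25 g), single i.v. injection 10 mg/kg in 10% Solutol in saline; 5 mice per time point killed at 2, 5, 15, 30, 60 min, cardiac blood centrifuged for plasma. Plasma precipitated with ice-cold acetonitrile containing internal standard, supernatant diluted with water; C8 reversed-phase LC-MS/MS, positive-ion MRM m/z 578.1→217.1/245.0; calibration 0.5–500 ng/mL; non-compartmental analysis.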
# [1] = male, C57BL/6J, mouse, plasma, iv, 10 mg/kg
smiles,measurement,setting,value
"O=C1N[C@H](Cc2c[nH]c3ccccc23)C(=O)N[C@@H](Cc2ccccc2)C(=O)N2CCC[C@@H]2C(=O)N[C@H]1Cc1ccccc1 [[D-Trp]CJ-15,208, cyclo[Phe-D-Pro-Phe-D-Trp]] (HELM PEPTIDE1{F.[dP].F.[dW]}$PEPTIDE1,PEPTIDE1,1:R1-4:R2$$$V2.0)",Time to almost complete elimination from plasma,"10 mg/kg i.v. to mice, LC-MS/MS",≤ 1 h
same,AUC0-t,"male C57BL/6J mice, 10 mg/kg i.v., plasma, LC-MS/MS, non-compartmental analysis, 5 mice per time point",19124.7 ng·min/mL
same,AUC(0-inf),[1],337 ng·h/mL
same,C0,[1],1130 ng/mL
same,Cmax,[1],1020 ng/mL
same,Vd,[1],10.1 L/kg
same,clearance,[1],494 mL/min/kg
same,half-life,[1],14.2 min
same,Decline of plasma concentration,"within 15 minutes after 10 mg/kg i.v. to mice, LC-MS/MS",over 50%
